What is called IC50 is the concentration needed to halve the response being measured.

Each structure is given as a SMILES string. The source made the active and inactive calls. The calls are words filed in the database; no cut-off is given here.

For assay [1], the target named is Toll-like receptor 3 (Homo sapiens) (UniProt O15455). In words: Antagonist activity at human TLR3 expressed in HEK293 cells assessed as decrease in poly I:C-induced NF-kappaB activation-mediated SEAP production at 10^-9 to 10^-5 M after 24 hrs by Quanti-blue-based assay. Type of assay: cell-based. The gist of the method: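 HEK293 cells stably carrying a human TLR plus an NF-κB-driven SEAP reporter, seeded 5×10^4/well for 24 h at 37 °C, then stimulated: Pam3CSK4 100 µg/mL (TLR1/2), Pam2CSK4 100 µg/mL, poly I:C 5 µg/mL (TLR3), LPS 20 ng/mL (TLR4), flagellin 100 ng/mL (TLR5), R848 1 µg/mL (TLR7, TLR8), CpG-ODN2006 1 µg/mL (TLR9). After 24 h with compound, supernatant mixed with QUANTI-Blue, 1 h 37 °C, OD 620 nm.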

Assay [2] addresses Protein kinase C (PKC) (Homo sapiens) (UniProt O94806+P41743+P17252+P05129+Q05655+P05771+Q05513+Q02156+P24723+Q15139+Q04759). In words: (§1) Inhibition of PKC in HEK-blue cells expressing human TLR7 assessed as inhibition of PMA-induced NF-kappaB activation-mediated SEAP production after 24 hrs by Quanti-blue-based assay. Type of assay: cell-based.
A further assay has as its target Protein kinase C (PKC). Described as §1. In kind it is cell-based.
Assay [3] can be described thus: Inhibition of LPS-induced NFkappaB activation in mouse RAW264.7 cells assessed as reduction in nitric oxide production after 18 hrs by DAN assay. Type of assay: cell-based. Particulars: RAW264.7, 18 h. The gist of the method: (§2)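 RAW 264.7 cells at 2×10^5 cells/mL, 24 h, medium refreshed, then LPS 100 ng/mL with or without graded compound for 18 h; nitrite in medium reacted with 2,3-diaminonaphthalene (0.05 mg/mL in 0.62 M HCl), 15 min in dark, as NO readout. n = 3, mean ± SD.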

For the next assay, the system named is RAW264.7. In words: Antiinflammatory activity in mouse RAW264.7 cells assessed as decrease in LPS-induced NO production after 18 hrs by DAN assay. In kind it is functional, cell-based. The method, boiled down: as §2
Another assay deals with HeLa. Nature of the assay: Cell cycle arrest in human HeLa cells assessed as accumulation at G0/G1 phase at 10 uM after 24 hrs by propidium iodide staining based flow cytometry (reference value: 49.4%). In kind it is functional. The method, boiled down: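 HeLa cells, 3×10^5/well, attached overnight, switched to serum-free medium for synchronisation, then DMSO or 5, 10, 20 µM for 24 h; cells fixed, PI-stained, G0/G1, S and G2/M fractions by flow cytometry; n = 3, mean ± SD.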
Background: In flow cytometry, cells or beads pass a laser one at a time.

Chain of Toll-like receptor 3 (Homo sapiens) (O15455 whole entry): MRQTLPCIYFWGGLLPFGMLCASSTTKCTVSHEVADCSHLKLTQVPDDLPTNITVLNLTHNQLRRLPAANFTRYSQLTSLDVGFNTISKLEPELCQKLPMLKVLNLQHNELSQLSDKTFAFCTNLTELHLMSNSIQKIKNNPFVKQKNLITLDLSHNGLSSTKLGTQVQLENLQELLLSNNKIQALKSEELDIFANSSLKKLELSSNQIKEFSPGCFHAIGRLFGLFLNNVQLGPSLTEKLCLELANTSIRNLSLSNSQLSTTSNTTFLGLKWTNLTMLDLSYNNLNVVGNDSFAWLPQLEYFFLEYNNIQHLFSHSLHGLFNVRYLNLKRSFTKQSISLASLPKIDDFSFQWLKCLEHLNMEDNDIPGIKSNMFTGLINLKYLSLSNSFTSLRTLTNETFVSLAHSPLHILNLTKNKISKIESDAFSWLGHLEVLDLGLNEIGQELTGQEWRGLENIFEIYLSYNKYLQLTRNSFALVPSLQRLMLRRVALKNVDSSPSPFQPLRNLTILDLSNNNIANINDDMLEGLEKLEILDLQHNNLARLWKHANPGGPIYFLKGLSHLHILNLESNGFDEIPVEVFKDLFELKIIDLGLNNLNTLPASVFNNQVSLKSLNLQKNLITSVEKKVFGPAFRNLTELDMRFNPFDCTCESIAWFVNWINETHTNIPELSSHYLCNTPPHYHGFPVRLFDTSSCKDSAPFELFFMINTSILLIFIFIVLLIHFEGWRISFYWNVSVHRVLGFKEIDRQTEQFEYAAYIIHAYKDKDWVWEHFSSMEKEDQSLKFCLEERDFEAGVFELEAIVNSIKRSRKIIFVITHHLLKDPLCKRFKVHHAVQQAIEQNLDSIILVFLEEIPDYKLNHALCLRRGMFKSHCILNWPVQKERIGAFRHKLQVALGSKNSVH

For the compound `O=C(NNC(=O)c1csc(-c2ccc(Cl)cc2Cl)n1)c1ccccn1`, the inhibition entry in assay [1] was “Active”. Moreover, the inhibition result in assay [2] is “Dose-dependent effect”. The IC50 stood at 590 nM on Protein kinase C (PKC) and 80 nM in assay [3]. Also, in the assay on RAW264.7, the outcome was Active. The Activity in the assay on HeLa came to 54.7%.
